Compound activity deposited in PubChem by several laboratories.
Most compounds without a hit are left out; they make up all but 2.9% or so of the library.
UBC13 inh = UBC13 polyubiquitin chain formation inhibitors, primary screen, biochemical, TR-FRET, uHTS; Ubiquitin-conjugating enzyme E2 N (Homo sapiens), P61088; inhibition, % at 20 µM; 330,000 tested, 0.47% active; AID 485273, 2010; in the data active = inhibition above about 45%, passing the limit was not always enough; inconclusive = no clear call, values can overlap the other calls
MEKK3 PB1 HTS = modulators of MEKK3-MEK5 PB1 binding, primary screen, biochemical, wildtype MEKK3, multiplex bead flow cytometry, Alexa488-MEK5; Mitogen-activated protein kinase kinase kinase 3 (Homo sapiens), Q99759; bead-based flow cytometry, Alexa488-MEK5 binding to MEKK3; actives lie on both sides; 0 = blocked by unlabeled MEK5, 100 = vehicle; binding response (% of control), % at 10 µM; 290,000 tested, 1.4% active;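 active = binding response more than 3 SD above or below the average of its plate-row segment, actives on both sides; inconclusive = wells at one plate position flagged as instrument error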;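 note: Alexa488 bead fluorescence after subtracting the streptavidin-only scavenger bead signal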
Target sequence (Q99759 whole entry, looked up): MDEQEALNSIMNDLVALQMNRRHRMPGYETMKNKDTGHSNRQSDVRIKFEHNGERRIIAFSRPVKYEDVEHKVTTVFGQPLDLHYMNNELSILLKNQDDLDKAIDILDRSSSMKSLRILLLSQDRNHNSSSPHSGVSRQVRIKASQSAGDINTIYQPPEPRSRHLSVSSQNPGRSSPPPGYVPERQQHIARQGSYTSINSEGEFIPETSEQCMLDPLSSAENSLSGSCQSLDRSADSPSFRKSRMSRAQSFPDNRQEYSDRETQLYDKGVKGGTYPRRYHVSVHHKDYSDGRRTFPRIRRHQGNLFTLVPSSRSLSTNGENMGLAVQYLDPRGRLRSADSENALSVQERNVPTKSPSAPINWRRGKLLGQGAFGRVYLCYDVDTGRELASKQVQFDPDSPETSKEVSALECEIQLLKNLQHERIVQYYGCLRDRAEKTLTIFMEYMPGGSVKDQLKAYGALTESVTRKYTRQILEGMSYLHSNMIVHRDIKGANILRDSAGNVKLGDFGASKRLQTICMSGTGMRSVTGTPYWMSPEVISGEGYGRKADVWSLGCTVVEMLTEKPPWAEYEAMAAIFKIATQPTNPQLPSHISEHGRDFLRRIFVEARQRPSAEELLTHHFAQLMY
MEKK2mut PB1 HTS = MEK5 binding signal on mutant MEKK2 PB1, primary screen, biochemical, multiplex bead flow cytometry, Alexa488-MEK5. Alexa488-MEK5 binding to MEKK2 mutant. percent response, % at 10 µM. 290,000 tested, 0.35% active. AID 1530, 2009; in the data active = percent response above about 24%, passing the limit was not always enough
Apaf1 inhib = inhibitors of human Apaf-1 apoptosome, primary screen, biochemical, DEVD-Rh110 fluorescence, uHTS | 330,000 tested, 0.71% active | inhibition, % at 20 µM | reconstituted apoptosome caspase-3 activity | Apoptotic protease-activating factor 1 (Homo sapiens), O14727; active = inhibition of at least 40% at 20 µM;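 note: plate controls were DMSO wells for no effect and DEVD-CHO caspase inhibitor wells for full effect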
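Material: reconstituted apoptosome with Apaf-1, cytochrome c, caspase-9, procaspase-3, dATP / Buffer or medium: pH 7.5 Hepes buffer with CHAPS, BSA, DTT / Also added: cytochrome c with DEVD-Rh110 / Schedule: compound with Apaf-1, dATP, procaspase-3 30 min, then 50 min reaction, room temperature / Technique: rhodamine 110 fluorescence at Ex 480/Em 540 nm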
MEKK2wt PB1 HTS = modulators of MEK5 binding to wildtype MEKK2, primary screen, biochemical, multiplex bead flow cytometry, Alexa488-MEK5 | Mitogen-activated protein kinase kinase kinase 2 (Homo sapiens), Q9Y2U5 | Alexa488-MEK5 binding to MEKK2 WT; actives lie on both sides | binding response (% of control), % at 10 µM | 290,000 tested, 1.1% active | AID 1531, 2009; in the data active = binding response below about 67% or above about 130%; inconclusive = no clear call, values can overlap the other calls; inactive = in between
MEKK2wt confirm = modulators of MEK5 binding to wildtype MEKK2, confirmation, biochemical, single concentration, multiplex bead flow cytometry; Alexa488-MEK5 binding to MEKK2 WT; actives lie on both sides; 5,900 tested, 2.4% active; AID 1892, 2009; shares compounds with MEKK3 PB1 HTS; binding response (% of control), % at 10 µM; in the data active = binding response below about 16% or above about 210%; inactive = in between
MEKK2mut-MEK5 = mutant MEKK2 PB1-MEK5 binding signal retest – biochemical, single concentration, multiplex bead flow cytometry, confirmation; Alexa488-MEK5 binding to MEKK2 mutant; shares compounds with MEKK3 PB1 HTS; percent response, % at 10 µM; 5,900 tested, 2% active; in the data active = percent response mostly above about 71%, no sharp cut-off; inactive = mostly below about 38%;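 note: higher means compound restores mutant binding toward wildtype level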
MEKK3 confirm = MEKK3 wild-type PB1 binding to MEK5, inhibitors, confirmation, biochemical, bead multiplex flow cytometry, single concentration, wildtype; shares compounds with MEKK3 PB1 HTS; Alexa488-MEK5 binding to MEKK3; hits give low values; binding response (% of control), % at 10 µM; 5,900 tested, 1.8% active; AID 1894, 2009;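 active = binding response below 72% of control, or above a set upper limit, though filed actives all read lower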;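 note: 100% = DMSO only wells and 0% = binding blocked by excess unlabeled MEK5; lower values mean stronger disruption of MEK5 binding to MEKK3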
Numbers without * were called inactive; u = inconclusive; x = no result given; ! = a repeat was not active; [ ] = remark or other dose.

SMILES	UBC13 inh	MEKK3 PB1 HTS	MEKK2mut PB1 HTS	Apaf1 inhib	MEKK2wt PB1 HTS	MEKK2wt confirm	MEKK2mut-MEK5	MEKK3 confirm
COc1ccc(NC(=O)N(Cc2cccs2)Cc2cc3cc4c(cc3[nH]c2=O)OCO4)cc1	-6.4	137.0*	1.0	6.7	100.0	99.0	2.0	104.0
Cn1c(Cn2cnc([N+](=O)[O-])n2)nnc1SCC(=O)Nc1ccccc1	-6.4	144.0*	1.0	-2.4	110.0	106.0	0.0	105.0
O=C(/C=C/c1cccc([N+](=O)[O-])c1)NCCSCc1ccc(Cl)cc1	6.5	144.0*	0.0	20.6	109.0	96.0	-4.0	105.0
C(=C\n1nnc2ccccc21)/c1ccc[nH]1	-40.8	x	x	4.9	x	x	x	x
CC(=O)c1ccc(OCCCC(=O)OCC(=O)Nc2ccc3[nH]c(=O)[nH]c3c2)cc1	2.3	x	x	-32.3	x	x	x	x
Cc1cc(-c2ccccc2)nc(SCC(=O)N2CCCC2)n1	1.7	106.0	-2.0	-1.3	95.0	x	x	x
CCC/C=C1/CCCOC(C(=O)NCCNCCO)(C(F)(F)F)C1 (centres undefined)	0.6	71.0*[inhibitor]	-7.0	6.3	81.0	97.0	3.0	97.0
CCCn1c(=O)c2ccccc2n2c(SCc3nc4ccccc4s3)nnc12	-2.6	1.0*[inhibitor]	-26.0	10.7	-2.0*[inhibitor]	103.0	2.0	106.0
NC(N)=N/N=C/c1c(Cl)cccc1Cl	-7.0	44.0*![inhibitor]	-13.0	5.1	51.0	102.0	-4.0	100.0
CC(C)c1ccc(C2CC(=O)c3cnc(NC(=O)c4ccco4)nc3C2)cc1 (centres undefined)	6.5	99.0	2.0	19.1	100.0	x	x	x
O=C1Nc2ccccc2OCc2c1cccc2[N+](=O)[O-]	-1.1	98.0	-8.0	-11.7	92.0	x	x	x
COc1ccccc1/C=N/NC(=O)C(=O)Nc1ccccc1OC(F)(F)C(F)F	-5.3	134.0*	1.0	16.2	104.0	97.0	-8.0	98.0
Cc1n[nH]c(C)c1N1C(=O)c2cccc3c(N4CCCCCC4)ccc(c23)C1=O	-226.3	113.0	40.0*	6.8	67.0*[inhibitor]	91.0	-7.0	96.0
COc1ccc(-c2cc(-c3ccc(OC)cc3)[nH]n2)cc1	21.0	103.0	1.0	26.1	99.0	x	x	x
COC(=O)c1ccc(C(=O)Nc2ccc3c(c2)C(=O)NC3=O)cc1	12.8	60.0*[inhibitor]	-5.0	-10.9	69.0*[inhibitor]	79.0	-11.0	83.0
CCOC(=O)Cc1cc(-c2ccc(F)cc2)nc2ccc3ccccc3c12	x	108.0	2.0	x	104.0	x	x	x
O=[N+]([O-])c1cc([N+](=O)[O-])c2nonc2c1Nc1ccccc1O	-79.1	106.0	16.0	31.3	106.0	x	x	x
COC(=O)c1c(NC(=O)CN2C(=O)C(=O)N(C(C)C)C2=O)sc(C)c1C	-12.9	x	x	-0.9	x	x	x	x
NC(=O)Cn1c(=O)n(-c2ccccc2)c(=O)c2oc3ccccc3c21	8.3	103.0	-6.0	-18.2	95.0	x	x	x
CCCCCOc1ccc(/C(C)=N/NC2=NCCN2)cc1	34.8	106.0	20.0	8.7	148.0*	129.0	10.0	93.0
Cc1cc2c(=O)n(Cc3ccco3)c(SCC(=O)NCc3ccco3)nc2s1	-4.3	2.0*[inhibitor]	-21.0	3.1	2.0*[inhibitor]	100.0	11.0	102.0
C=CCNC(=O)c1ccc(-n2cccc2)cc1	6.3	138.0*	5.0	-12.8	122.0	99.0	-3.0	101.0
O=C(NCC(c1ccco1)N1CCCC1)c1cn(-c2ccccc2)nc1-c1ccc(F)cc1 (centres undefined)	-0.6	x	x	19.1	x	x	x	x
Cc1cc2cc(CNC(=O)c3cc4ccccc4o3)ccc2n1C	2.8	45.0*[inhibitor]	-9.0	12.3	x	57.0	-19.0	75.0
Cc1cccc(NC(=O)CCC(=O)OCC(=O)c2ccc(Oc3ccc([N+](=O)[O-])cc3)cc2)c1	9.4	68.0*[inhibitor]	-1.0	-5.0	94.0	103.0	8.0	107.0
SMILES	UBC13 inh	MEKK3 PB1 HTS	MEKK2mut PB1 HTS	Apaf1 inhib	MEKK2wt PB1 HTS	MEKK2wt confirm	MEKK2mut-MEK5	MEKK3 confirm
Cc1cc2cc(CNC(=O)NC3CCCCC3)ccc2[nH]1	-1.2	62.0*[inhibitor]	51.0*	-8.1	x	70.0	3.0	65.0*
COC(=O)/C(N=Nc1c(C)n(C)n(-c2ccccc2)c1=O)=C(\C)O	-18.4	142.0*	0.0	-5.0	108.0	98.0	-2.0	106.0
Nc1cc(N2CCOCC2)c(Cl)cc1[N+](=O)[O-]	-19.6	73.0*[inhibitor]	-2.0	-16.7	95.0	97.0	-2.0	103.0
O=C(Nc1ccccc1C(=O)N1CCOCC1)C1CCCO1 (centres undefined)	10.0	1.0*[inhibitor]	-26.0	-15.7	-1.0*[inhibitor]	111.0	8.0	113.0
COc1cccc(NC(=O)CSc2nnc(Cn3cnc([N+](=O)[O-])n3)n2C)c1	-7.9	107.0	2.0	-8.4	96.0	x	x	x
CC(=O)c1cccc(NC(=O)CCC2CCCC2)c1	-7.8	2.0*[inhibitor]	-21.0	11.4	2.0*[inhibitor]	103.0	1.0	101.0
COc1cccc(NC(=S)N(CCCN2CCCC2)Cc2cccn2Cc2ccc(Cl)cc2)c1	13.4	113.0	55.0*	-2.4	177.0*	164.0	38.0	111.0
COc1cccc(OCCOCCOc2ccc(C)cc2[N+](=O)[O-])c1	2.8	146.0*	0.0	14.2	109.0	97.0	-2.0	102.0
COc1ccc(NC(=O)Cn2c(=O)n(CC3CCCO3)c(=O)c3ccccc32)c(OC)c1 (centres undefined)	20.8	100.0	-2.0	-22.3	92.0	x	x	x
CC(=O)Nc1ccc(/C(C)=N/Nc2nc(Nc3cccc4ccccc34)nc(N3CCOCC3)n2)cc1	-17.4	101.0	-2.0	-5.4	98.0	x	x	x
CSCCC(NC(=O)COc1ccccc1)C(=O)O (centres undefined)	-7.4	99.0	-2.0	7.9	92.0	x	x	x
O=C(CCC1CCCN(Cc2ccc3c(c2)CCO3)C1)NCc1ccc(F)c(F)c1 (centres undefined)	-16.6	100.0	-2.0	3.5	100.0	x	x	x
